Rows were chosen to be rich in hits. Some 2.3% of all compounds tested hit in one or more screens of this group.
TRPC4 agonist = activators of mouse TRPC4 channel, primary screen, Fluo4 calcium, HEK293 TRPC4beta/mu-opioid cells; Short transient receptor potential channel 4 (Mus musculus), Q9QUQ5; Fluo4 calcium fluorescence; active compounds read high; B-score at 10 µM; 310,000 compounds, 0.49% hits; AID 2237, 2010;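 active = B-score above 5 SD of library B-scores, and initial fluorescence ratio not above library mean plus 5 SD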;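 note: positive B-score marks a calcium rise read as TRPC4 activation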
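system = HEK293 cells stably co-expressing mouse TRPC4beta and mu-opioid receptor | schedule = Fluo4 dye loading 45 min at room temperature, 110 s recording | measure = B-scored integrated calcium fluorescence ratio | signal = Fluo4 calcium-sensitive dye fluorescence, kinetic, 1 Hz baseline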
TRPC4 block = inhibitors of mouse TRPC4 channel, primary screen, Fluo4 calcium, HEK293 TRPC4beta/mu-opioid cells; AID 2247, 2010; Short transient receptor potential channel 4 (Mus musculus), Q9QUQ5; 300,000 compounds, 0.39% hits; DAMGO-evoked Fluo4 calcium flux; active compounds read low; B-score at 10 µM;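 active = B-score over 3 SD under the library average, no early fluorescence shift, positive overall ratio signal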
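Material: HEK293 cells with stable TRPC4beta plus mu-opioid receptor expression / Probe or stimulus: DAMGO in two steps, submaximal then maximal / Compound: single concentration per test compound / Technique: kinetic Fluo4 fluorescence imaging of calcium influx / Read-out: per-well B score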
TRPC6 inh = mouse TRPC6 channel inhibitors, primary screen, cell-based, HEK293, membrane potential dye. ACh-evoked depolarization; active compounds read low. B-score at 10 µM. 310,000 compounds, 1.1% hits;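 active = B-score under library mean minus 3 SD, initial fluorescence not abnormally high, positive integrated signal ratio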;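 note: B-score derived from integrated fluorescence ratio over the kinetic read; more negative B-score means stronger inhibition of depolarization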
Target sequence (Q61143 whole entry, looked up): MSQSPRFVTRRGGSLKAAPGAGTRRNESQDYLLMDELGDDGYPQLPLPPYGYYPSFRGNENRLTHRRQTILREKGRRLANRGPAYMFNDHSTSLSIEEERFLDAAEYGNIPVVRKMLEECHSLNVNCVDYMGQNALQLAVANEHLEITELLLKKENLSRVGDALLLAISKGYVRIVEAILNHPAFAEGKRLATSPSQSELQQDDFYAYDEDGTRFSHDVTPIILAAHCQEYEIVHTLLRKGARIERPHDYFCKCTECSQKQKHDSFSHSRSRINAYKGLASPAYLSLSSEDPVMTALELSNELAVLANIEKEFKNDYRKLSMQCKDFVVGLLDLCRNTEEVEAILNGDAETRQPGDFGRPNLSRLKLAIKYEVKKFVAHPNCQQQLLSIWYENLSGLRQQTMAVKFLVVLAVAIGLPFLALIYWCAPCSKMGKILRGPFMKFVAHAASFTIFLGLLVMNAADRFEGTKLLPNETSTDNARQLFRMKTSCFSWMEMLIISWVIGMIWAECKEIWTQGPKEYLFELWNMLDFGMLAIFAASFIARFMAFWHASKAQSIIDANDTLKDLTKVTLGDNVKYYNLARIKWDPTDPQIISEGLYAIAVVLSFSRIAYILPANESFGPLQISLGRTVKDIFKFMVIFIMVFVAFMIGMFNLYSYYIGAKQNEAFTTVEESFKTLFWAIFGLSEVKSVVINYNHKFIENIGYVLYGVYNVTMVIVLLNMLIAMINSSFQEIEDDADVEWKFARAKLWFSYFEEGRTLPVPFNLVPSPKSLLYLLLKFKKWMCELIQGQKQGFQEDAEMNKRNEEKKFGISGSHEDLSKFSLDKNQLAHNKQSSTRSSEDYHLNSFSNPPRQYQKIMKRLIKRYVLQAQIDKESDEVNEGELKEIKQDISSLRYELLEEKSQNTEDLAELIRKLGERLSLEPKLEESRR
TRPC4 PAM = positive allosteric modulators of TRPC4, primary screen, cell-based, mouse TRPC4beta, HEK293 mu-opioid, Fluo-4 calcium. DAMGO EC20, Fluo-4 Ca2+ flux; active compounds read high. B-score at 10 µM. 310,000 compounds, 0.42% hits;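 active = B-score of calcium response area above 5 SD of library B-scores, with initial fluorescence ratio within 5 SD of library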
TRPC6 act = mouse TRPC6 channel activators, primary screen, cell-based, HEK293, membrane potential dye. 310,000 compounds, 0.13% hits. B-score at 10 µM. Short transient receptor potential channel 6 (Mus musculus), Q61143. HEK293-TRPC6 membrane potential dye fluorescence; active compounds read high;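 active = B-score of the integrated fluorescence ratio above library mean plus 3 SD, and starting fluorescence ratio within library mean plus 5 SD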;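 note: higher score means more depolarization so channel activation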
Each line names hits and unclear results; the compound was inactive in the other large screens.

Cc1cc(SCC(=O)c2cccc([N+](=O)[O-])c2)nc(=O)[nH]1	TRPC4 PAM 41
CC1(C)Cc2cccc(OCC(=O)Nc3cc(C(F)(F)F)ccc3N3CCOCC3)c2O1	none
CCN1CCN(c2ccc(S(=O)(=O)N3CCCCC3)cc2NC(=O)c2cccc(OC(F)F)c2)CC1	TRPC4 PAM 19
CCc1cccc(NC(=O)CS(=O)Cc2nc(-c3ccc(C)cc3)oc2C)c1 (stereo not given)	none
O=c1cc(N2CCCCC2)c(-c2ccccc2)nn1Cc1ccccc1Cl	TRPC4 PAM 14
COc1ccc(C2=CSC3=NCCN23)cc1Cl	none
CCOC(=O)C1(Cc2ccccc2)CCN(Cc2cnn(C(C)C)c2)CC1	TRPC4 agonist 55
CC1CCN(C(C(=O)NC2CCCCC2)c2cc3c(cc2[N+](=O)[O-])OCO3)CC1 (stereo not given)	TRPC4 PAM 11
CC(C)c1nc(SCC(=O)Nc2cccc(C(F)(F)F)c2)c2c(=O)n(C)c(=O)n(C)c2n1	TRPC4 PAM 12
CCn1nc([N+](=O)[O-])c(C(C#N)c2nc3ccccc3n2C)c(Cl)c1=O (stereo not given)	none
Cc1ccc(Oc2ccccc2/C=N/O)cc1	TRPC4 block -7
OCC1(Cc2ccc(Cl)cc2)CCN(Cc2ccccc2F)CC1	TRPC4 block -6
O=C(Cc1nc2ccccc2[nH]1)c1ccc([N+](=O)[O-])cc1	TRPC4 block -6
Brc1ccccc1CN1CCN(Cc2c[nH]c3ccccc23)CC1	TRPC4 block -6
Cc1ccc(Cn2c(C3CCCN3c3nc(-c4ccc(F)cc4)cs3)nc3cc(Cl)c(Cl)cc32)cc1 (stereo not given)	none
CCN1CCN(c2c(Cl)cccc2NC(=O)c2cc3ccccc3o2)CC1	TRPC4 PAM 23
OCCCCNCc1cc(Br)ccc1OCc1ccccc1F	TRPC4 block -7
Cc1cc(C)c(S(=O)(=O)CCC(C)C)c(=O)[nH]1	none
Cc1c(C(=O)N(Cc2cccs2)C2CCS(=O)(=O)C2)oc2ccccc12 (stereo not given)	TRPC4 agonist 67
CNC(=S)NNC(=O)CSCc1c(Cl)cccc1Cl	none
CN(C)C(CNC(=O)CCS(=O)(=O)c1ccccc1)c1ccccc1 (stereo not given)	TRPC4 agonist 96
CCCCc1cc(=O)oc2cc(OCC(=O)Nc3ccccn3)ccc12	none
CC(C)(C)C(=O)/C=C/c1ccc(Oc2ccccc2)cc1	none
COc1cccc(N2CCN(C(=O)C3CCN(S(=O)(=O)c4cccs4)CC3)CC2)c1	none
COc1ccc(CNC(=O)COC(=O)CO/N=C(\C)c2ccc3c(c2)OCO3)cc1	none
CCCN1CCC(NC(=O)CCc2nnc(Cc3cc(OC)ccc3OC)o2)CC1	TRPC4 agonist 55, TRPC4 PAM 10
Cn1c(=O)c2c([nH]c(OCc3ccc(Cl)cc3Cl)[n+]2Cc2ccc(F)cc2)n(C)c1=O	none
Cc1cc(OCC(=O)N(C(C)C)C(C)C)cc(C)c1Br	TRPC4 PAM 38
O=C(NCCc1ccc(F)cc1)Nc1ccc([N+](=O)[O-])cc1	none
CC(C)CN(CC(C)C)C(=S)Nc1ccc(Cl)cc1	none
Cc1ccccc1NS(=O)(=O)c1ccc2[nH]cc(C(=O)NCCCN3CCOCC3)c(=O)c2c1	TRPC6 inh -5.97 (no result: TRPC4 block)
O=C(COc1ccccc1)NC1CCCN(Cc2ccccc2F)C1 (stereo not given)	none
O=C(CCC1CCCCC1)NCCN1C2=NC[C@H](Cc3ccccc3)N2C[C@H]1Cc1ccc(O)cc1	none
CC(C)(C)c1ccccc1NC(=O)NC1CCN(Cc2c(F)cccc2Cl)CC1	TRPC4 agonist 116
O=[N+]([O-])c1ccc(C[n+]2cccc(O)c2)cc1	TRPC4 agonist 168
CCOc1ccc2[nH]c(=O)c(CN(Cc3cccs3)Cc3nnnn3C(C)(C)CC)cc2c1	none
CCOc1ccccc1NC=C1C(=O)OC2(CCCCC2)OC1=O	none
COc1cccc(CN2CCC(C(=O)N3CCC(C)CC3)CC2)c1	none
CCCN(CCC)CCCNC(=O)c1ccc2c(c1)N(CC)C(=O)c1ccccc1S2=O (stereo not given)	TRPC4 agonist 66

Compound activity as filed in PubChem BioAssay.
